Experimental findings from ChEMBL document CHEMBL2086298, “Synthesis and biological evaluation of fatty acyl ester derivatives of (-)-2',3'-dideoxy-3'-thiacytidine” (J Med Chem, 2012) are described below.

In one data set the test system is HeLa. Nature of the data set: Cytotoxicity against human HeLa P4/R5 cells incubated for 2 hrs followed by compound-wash out measured after 46 hrs by MTT assay. On the technique in general: Formazan colour is commonly taken as a measure of viable cells.
The test system of data set [1] is Human immunodeficiency virus 1. Nature of the data set: Antiviral activity against HIV1 3B assessed as inhibition of infection in HeLa P4/R5 cells expressing CD4 receptor and beta-gal incubated for 2 hrs followed by compound-wash out measured after 46 hrs by single round infection MAGI assay. Conditions: Human immunodeficiency virus 1, 3B; call rule not given here. It is filed as functional, organism-based. In outline: (§1)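 P4R5 MAGI cells (CD4 and coreceptor expressing) were seeded at 1.2 × 10⁴ cells/well about 18 h before infection. They were exposed for 2 h at 37 °C to cell-free HIV-1 with or without compound, then washed and cultured 46 h more. Infection was read by β-galactosidase reporter chemiluminescence as a percentage of untreated infection. EC₅₀ came from regression, with triplicate wells per concentration.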

The test system of data set [2] is Human immunodeficiency virus 1. The data set can be described thus: Antiviral activity against HIV1 BaL assessed as inhibition of infection in HeLa P4/R5 cells expressing CD4 receptor and beta-gal incubated for 2 hrs followed by compound-wash out measured after 46 hrs by single round infection MAGI assay. The note with it: Human immunodeficiency virus 1, BaL. The data set is classed as functional, organism-based. In a few lines: as §1

For data set [3], the system named is Human immunodeficiency virus. The data set can be described thus: Antiviral activity against HIV infected in human CEM-SS cells. Conditions: Human immunodeficiency virus 1, CEM-SS. The data set is classed as functional, organism-based.
The test system of data set [4] is CCRF-CEM. The data set can be described thus: Drug metabolism in human CCRF-CEM cells assessed as compound hydrolysis at 50 uM after 1 hr by HPLC analysis.
For data set [5], the system named is Human immunodeficiency virus 1. The data set can be described thus: Antiviral activity against NRTI-resistant HIV1 71361-1 clade B clinical isolate infected in PHA-stimulated human PBMC assessed as inhibition of viral replication incubated for 6 hrs followed by compound-wash out measured after 6 days by liquid scintillation counting. The data set is classed as functional, organism-based. Conditions: Human immunodeficiency virus 1, 71361-1 clade B.

The test system of data set [6] is Human immunodeficiency virus 1. The data set can be described thus: Antiviral activity against HIV1 98USMSC5016 clade C clinical isolate infected in PHA-stimulated human PBMC assessed as inhibition of viral replication incubated for 6 hrs followed by compound-wash out measured after 6 days by liquid scintillation counting. It is filed as functional, organism-based. The note with it: Human immunodeficiency virus 1, 98USMSC5016 clade C.

Data set [7] concerns CCRF-CEM. Nature of the data set: Cellular uptake in human CCRF-CEM cells at 50 uM after 1 hr by HPLC analysis. It is filed as ADME, cell-based. In a few lines: (§2)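 CCRF-CEM cells were grown in serum-free RPMI to ~70–80% confluency (1 × 10⁶ cells/mL), then given medium containing 50 μM compound at 37 °C for 1–72 h. Pellets were washed in ice-cold PBS and extracted with methanol/chloroform/isopropanol (4:3:1), then filtered. Parent ester and products were tracked by analytical HPLC at 265 nm using a water/acetonitrile (0.1% TFA) gradient.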

For data set [8], the system named is Human immunodeficiency virus 1. The data set can be described thus: Antiviral activity against multidrug-resistant HIV1 4755-5 clade B clinical isolate infected in PHA-stimulated human PBMC assessed as inhibition of viral replication incubated for 6 hrs followed by compound-wash out measured after 6 days by liquid scintillation counting. It is filed as functional, organism-based. The note with it: Human immunodeficiency virus 1, 4755-5 clade B.

Data set [9] concerns CCRF-CEM. The data set can be described thus: Drug metabolism in human CCRF-CEM cells assessed as compound hydrolysis at 50 uM after 1 hr by HPLC analysis. It is filed as ADME, cell-based. In a few lines: as §2
A short description of data set [10]: Cytotoxicity against PHA-stimulated human PBMC incubated for 6 hrs followed by compound-wash out measured after 6 days. It is filed as cell-based. In outline: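 PHA-P-stimulated PBMCs pooled from at least two normal donors were exposed to compound dilutions for 6 h. Cells were then washed by medium replacement and centrifugation (~200g, 10 min) and cultured 6 days or until peak RT activity. Cytotoxicity was monitored by MTS on the same plates used for antiviral testing, alongside drug-plus-medium control wells without cells.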

Data set [11] has as its system Human immunodeficiency virus 1. The data set can be described thus: Antiviral activity against HIV1 94US3393IN clade B clinical isolate infected in PHA-stimulated human PBMC assessed as inhibition of viral replication incubated for 6 hrs followed by compound-wash out measured after 6 days by liquid scintillation counting. It is filed as functional, organism-based. Conditions: Human immunodeficiency virus 1, 94US3393IN clade B.

Data set [12] relates to Human immunodeficiency virus 1. The data set can be described thus: Antiviral activity against NNTRI-resistant HIV1 A-17 clade B clinical isolate infected in PHA-stimulated human PBMC assessed as inhibition of viral replication incubated for 6 hrs followed by compound-wash out measured after 6 days by liquid scintillation counting. It is filed as functional, organism-based. The note with it: Human immunodeficiency virus 1, A-17 clade B.

For data set [13], the system named is Human immunodeficiency virus 1. Nature of the data set: Antiviral activity against HIV1 by cell-based assay. It is filed as functional, organism-based.
Data set [14] deals with Human immunodeficiency virus 1. Nature of the data set: Ratio of lamivudine EC50 to compound EC50 for HIV1 by cell-based assay. It is filed as functional.

Molecules are shown by their SMILES. A value given as a limit tells only on which side of the number the result lay.

`CCSCCCCCCCCCCCC(=O)OC[C@@H]1O[C@H](n2ccc(N)nc2=O)CS1`: the EC50 is more than 212 µM in the data set on HeLa, 2.3 µM in data set [1] and 0.2 µM in [2].
In the same order, the values of `CCCCCCCCCCCCCC(=O)Nc1ccn([C@@H]2CS[C@H](COC(=O)CCCCCCCCCCCCC)O2)c(=O)n1` are more than 154 µM, more than 154 µM and 135 µM.
`CCSCCCCCCCCCCCC(=O)O` had an EC50 in data set [3] of 9.4 µM.
For `CCCCCCCCCCCCCC(=O)OC[C@@H]1O[C@H](n2ccc(N)nc2=O)CS1`, the Drug metabolism result with CCRF-CEM [4] and in the data set on CCRF-CEM [9] was “Active” each time. In addition, the IC50 in data set [5] is 0.0433 µM; in data set [6], 0.0019 µM; in [8], 5.09 µM; in data set [11], 0.0042 µM; in data set [12] it was 0.0028 µM. Also, the IC90 in data set [5] was 0.253 µM; in data set [6], 0.0275 µM; in data set [8], more than 6.83 µM; in data set [11], 0.015 µM; in [12] it was 0.0311 µM. Moreover, the EC50 with HeLa is more than 228 µM; in data set [1], 0.5 µM; in [2], 0.2 µM. The Drug uptake entry in the data set with CCRF-CEM [7] is “Active”. The CC50 in [10] is more than 6.83 µM.
Consider `CCSCCCCCCCCCCCC(=O)Nc1ccn([C@@H]2CS[C@H](CO)O2)c(=O)n1`, for which the EC50 in the data set on HeLa is more than 212 µM; in [1], 5.3 µM; in [2], 0.4 µM.
For `Nc1ccn([C@@H]2CS[C@H](CO)O2)c(=O)n1` [LAMIVUDINE], the results for the EC50 (in [13]; in the data set on HeLa) were 80.3 µM and more than 437 µM, respectively. Further, in data set [10], the CC50 is more than 13.1 µM.
For the compound `[N-]=[N+]=NCCCCCCCCCCCC(=O)OC[C@@H]1O[C@H](n2ccc(N)nc2=O)CS1`, the concentration for a half-maximal effect (EC50) with HeLa was more than 221 µM; in data set [1] it was 0.9 µM; in data set [2], 0.7 µM.
In the case of `[N-]=[N+]=NCCCCCCCCCCCC(=O)Nc1ccn([C@@H]2CS[C@H](COC(=O)CCCCCCCCCCCN=[N+]=[N-])O2)c(=O)n1`, the EC50 is more than 148 µM in the data set with HeLa, 148 µM in [1] and 72.6 µM in data set [2].
In the same order, the values of `[N-]=[N+]=NCCCCCCCCCCCC(=O)Nc1ccn([C@@H]2CS[C@H](CO)O2)c(=O)n1` are more than 221 µM, 29.4 µM and 3.8 µM.
Turning to `CCCCCCCCCCCCCC(=O)Nc1ccn([C@@H]2CS[C@H](CO)O2)c(=O)n1`, in data set [14], the “Ratio EC50” value was 115. In addition, the EC50 with HeLa was more than 228 µM; in [1] it was 10.9 µM; in data set [2], 0.7 µM.

Usually EC50 stands for the concentration at which the effect is half-maximal. As a reminder, the IC50 is the concentration that inhibits the measured activity by half. Usually IC90 stands for the point of the concentration-response curve where the effect stands at 90%. The CC50 is the concentration that lowers cell viability or growth by half. High values mean lower toxicity to the cells, low ones greater toxicity to the cells.
